# ABHD5 PLIN5 PPI: blocks binding of human ABHD5 to perilipin-5; Q00G26+Q8WTS1; Split G. princeps luciferase complementation, luminescence, 4 h; inhibition, % at 4 µM; hit rate 0.78% among 360,000; AID 602281;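 active means inhibition above the mean inhibition across every tested compound plus 3 SD, cut at about 22% in these data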;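 further: 0% = DMSO only wells and the 100% control is not disclosed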
# Target sequence (Q00G26 whole entry, looked up): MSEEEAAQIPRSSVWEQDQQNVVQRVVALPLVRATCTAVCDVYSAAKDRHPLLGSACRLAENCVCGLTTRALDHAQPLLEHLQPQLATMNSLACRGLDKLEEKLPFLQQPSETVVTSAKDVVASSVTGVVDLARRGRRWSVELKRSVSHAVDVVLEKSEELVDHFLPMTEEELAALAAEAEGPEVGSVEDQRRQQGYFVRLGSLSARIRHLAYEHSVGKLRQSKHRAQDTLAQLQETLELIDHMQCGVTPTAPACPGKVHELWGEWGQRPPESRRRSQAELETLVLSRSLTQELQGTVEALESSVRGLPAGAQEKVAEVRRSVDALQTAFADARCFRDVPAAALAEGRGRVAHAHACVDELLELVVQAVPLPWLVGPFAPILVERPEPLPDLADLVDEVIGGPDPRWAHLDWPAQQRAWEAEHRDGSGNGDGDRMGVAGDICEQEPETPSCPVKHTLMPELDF
# Target sequence (Q8WTS1 whole entry, looked up): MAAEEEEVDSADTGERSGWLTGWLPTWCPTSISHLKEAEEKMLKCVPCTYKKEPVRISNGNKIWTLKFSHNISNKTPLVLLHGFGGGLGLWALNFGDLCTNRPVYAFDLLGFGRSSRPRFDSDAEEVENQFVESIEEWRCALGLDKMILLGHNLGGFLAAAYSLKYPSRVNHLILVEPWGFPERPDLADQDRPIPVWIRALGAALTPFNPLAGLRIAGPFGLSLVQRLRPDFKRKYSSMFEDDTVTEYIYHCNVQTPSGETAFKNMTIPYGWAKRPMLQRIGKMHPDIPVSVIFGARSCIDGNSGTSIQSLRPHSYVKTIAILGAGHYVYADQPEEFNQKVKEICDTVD
# HKDC1 inh: inhibitors of human hexokinase HKDC1; Q2TB90; recombinant HKDC1, G6PDH/diaphorase resazurin coupled fluorescence; inhibition, % at 20 µM; hit rate 0.16% among 340,000;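 active means inhibition above about 35% when tested at 20 µM, limit read from the data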;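 further: plate controls were DMSO wells with enzyme for no effect and DMSO wells lacking enzyme for full effect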
#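 Assay system: in-house recombinant HK5 (HKDC1) enzyme. Input: HKDC1 at 5 µg/mL. Medium: Tris pH 8.0 buffer with MgCl2, Tween-20, BSA, BME. Dosing: single 20 µM dose. Schedule: 90 min reaction incubation at room temperature, dark. Signal: resazurin-to-resorufin fluorescence via G6PDH and diaphorase coupling, 525/613 nm. Controls: DMSO-enzyme wells negative, buffer-substituted wells positive.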
# PfGluPho inh: PfG6PD (Plasmodium falciparum) enzyme inhibition. hit rate 0.78% among 350,000. AID 504690. inhibition, % at 20 µM. PfGluPho enzyme, NADPH resazurin-diaphorase fluorescence;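 active means inhibition reaching at least a set limit at 20 µM in the primary screen, cut at about 59% in these data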;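 further: 0% = DMSO wells with substrate and 100% = DMSO wells lacking glucose-6-phosphate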
# Granule exo inh: lytic granule exocytosis inhibition; AID 651702; hit rate 0.66% among 360,000; TALL-104 LAMP-1 surface exposure, flow cytometry; cells stimulated with thapsigargin and PMA; inhibition, % at 10 µM;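 active means inhibition above about 55%, limit read from the data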
# HKDC1 act conf2: HKDC1 (human) activation, single-dose confirmed. shares compounds with HKDC1 inh. recombinant HKDC1, G6PDH/diaphorase resazurin fluorescence; stronger effect = lower value. inhibition, % at 20 µM. hit rate 14% among 740. AID 504708;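 active means inhibition at or below a set negative limit, negative inhibition meaning the enzyme was activated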
# PfGluPho conf: PfG6PD inhibition, single-dose confirmed; shares compounds with PfGluPho inh; hit rate 34% among 2,400; inhibition, % at 20 µM; recombinant PfGluPho, NADPH-diaphorase-resazurin fluorescence;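 active means inhibition of at least 50% at 20 µM in any single replicate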;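 further: 0% = DMSO with substrate and 100% = DMSO lacking glucose-6-phosphate substrate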
# Diaph ctr 10uM: diaphorase inhibition or oxidation at 10 uM NADPH; shares compounds with PfGluPho inh; diaphorase-coupled resazurin reduction, fluorescence, NADPH 10 uM; inhibition, % at 20 µM; hit rate 39% among 820; AID 504862;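 active means average inhibition reaching 50% or more with the compound at 20 µM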;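 further: resorufin red fluorescence formed as diaphorase reduces resazurin using NADPH; 0% = DMSO with enzyme and 100% = DMSO without enzyme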
# Diaph ctr 30uM: inhibits diaphorase or oxidizes, flagging false PfG6PD hits. shares compounds with PfGluPho inh. Diaphorase/resazurin coupled assay, resorufin fluorescence, 30 uM NADPH. inhibition, % at 20 µM. hit rate 29% among 820. AID 504863;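 active means inhibition averaging 50% or more, tested at 20 µM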;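 further: 0% = DMSO with enzyme and 100% = DMSO wells lacking diaphorase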
# * marks the source's active call; other numbers are inactive results; . = no result given; ! = not confirmed by another sample. Sampled rows, rich in hits. Any-hit rate of the full collection: about 2.2%.
SMILES,ABHD5 PLIN5 PPI,HKDC1 inh,PfGluPho inh,Granule exo inh,HKDC1 act conf2,PfGluPho conf,Diaph ctr 10uM,Diaph ctr 30uM
C[n+]1c(-c2ccccc2)cc2c(=Cc3ccc([N+](=O)[O-])cc3)c3ccccc3n21,-22,36*,76*,-4,6,50*,-16,-5
O=C1C=CC(=O)c2c(O)c(N3CCN(CCOCCO)CC3)c(Br)c(O)c21,-2,46*,115*,62*,11,87*,61*,53*
Cc1occc1-c1nnc(SCC(=O)NC(C)(C)C)n1CC(C)C,-2,-4,6,0,.,.,.,.
COc1cccc(C(=S)N2CCOCC2)c1OS(=O)(=O)c1ccc(Cl)cc1,6,5,24,-1,.,.,.,.
COc1ccc(-n2c(N)c(C(=O)NCc3cccnc3)sc2=S)cc1,0,-10,18,-1,.,.,.,.
c1ccc2sc(NC3=NCN(CC4CCCO4)CN3)nc2c1 (configuration not stated),4,-12,13,0,.,.,.,.
Cn1c(OCC2CCCO2)nc2cc(-c3ccccc3)sc2c1=O (configuration not stated),-4,.,.,1,.,.,.,.
O=C1N=C(N2CCOCC2)S/C1=C/c1ccc(-c2ccc(F)cc2)o1,4,5,35,8,.,.,.,.
CCOc1cc(/C=N/O)ccc1OS(=O)(=O)c1ccc(C)cc1,5,1,15,-2,.,.,.,.
COc1ccc(N2C3=C(CC4=C2CCCC4=O)C(=O)CCC3)cc1,-9,33,97*,-1,47,19,.,.
COc1ccc(CNCc2ccncc2)c(OC)c1,5,2,8,-4,.,.,.,.
Cc1onc(-c2ccccc2)c1C(=O)N/N=C/c1cc(Br)c(Br)o1,-9,3,64*,-4,.,28,.,.
N=c1c(S(=O)(=O)c2ccc(Br)cc2)cc2c(=O)n3ccccc3nc2n1Cc1ccccc1,3,-4,-21,27,.,.,.,.
CC1CC(C)CN(CC(=O)Nc2cc(S(=O)(=O)N3CCOCC3)ccc2N2CCCC2)C1 (configuration not stated),-1,-4,9,-3,.,.,.,.
Cc1ccc2sc(N(CCCN(C)C)C(=O)c3nc4ccccc4s3)nc2c1C,13,3,7,1,.,.,.,.
COCCNCc1nc2sc(C)c(-c3ccccc3)c2c(=O)[nH]1,2,1,18,2,.,.,.,.
Cc1nc2c(O)c3c(c(O)c2nc1C)C1C=CC3CC1,-21,82*,123*,10,90,102*,95*,89*
COC(=O)CCC(=O)OC1(C)C(=O)C2=CN(C3CCCC3)C(c3ccc(OC)cc3)=CC2=C(Br)C1=O (configuration not stated),-23,38*,70*,51,12,67*,56*,51*
CN(C)c1ccc2nc3ccc(=[N+](C)C)cc-3sc2c1,6,36*,112*,-7,25,84*,79*,78*
C=CCN1C=C2C(=O)C(C)(OC(=O)CCC(=O)OC)C(=O)C(Br)=C2C=C1c1ccc(OC)cc1 (configuration not stated),-22,36*,86*,2,57,55*,40,36
O=C1C=CC(=O)C(C2=C3C(=O)N(CCc4ccccc4)CC(=O)N3CCC2)=C1,.,63*,110*,.,71,114*,99*,82*
O=S(=O)(O)c1cc(Cl)cc(N=Nc2ccc(O)cc2O)c1O,4,-33,-43,-3,.,.,.,.
O=C(Nc1ccc2nc(-c3ccco3)c(-c3ccco3)nc2c1)N1CCN(c2ccccn2)CC1,20,57*,81*,-6,-13,20,.,.
Cc1onc(-c2ccccc2Cl)c1C(=O)N/N=C(\N)COc1ccc(Cl)cc1,0,-39,-37,0,-32,.,.,.
COc1ccc(-c2cc3ccc(F)cc3cn2)cc1,4,-1,69*,-4,.,22,.,.
SMILES,ABHD5 PLIN5 PPI,HKDC1 inh,PfGluPho inh,Granule exo inh,HKDC1 act conf2,PfGluPho conf,Diaph ctr 10uM,Diaph ctr 30uM
C[n+]1c2cc(N)ccc2cc2ccc(N)cc21,-22,44*!,78*,-1,-20,19,.,.
O=C1OC(c2ccccc2)(c2ccc3cc(O)ccc3c2)c2ccccc21 (configuration not stated),1,15,62*,24,.,-10,.,.
COCC(=O)OC1CCn2c1nc1c2C(=O)C(C)=C(NC(C)=O)C1=O (configuration not stated),-16,68*,123*,31,79,104*,99*,89*
CCC(NS(=O)(=O)c1ccc2c(c1)Cc1cc(S(=O)(=O)NC(CC)C(=O)O)ccc1-2)C(=O)O (configuration not stated),4,1,-29,-1,.,.,.,.
COc1cccc(CC2(CO)CCCN(Cc3ccccc3Cl)C2)c1 (configuration not stated),1,-3,7,10,.,.,.,.
CCN(CC)CCCN1C=C2C(=O)C(C)(OC(=O)CCC(=O)OC)C(=O)C(Br)=C2C=C1c1ccc(OC)cc1 (configuration not stated),-8,19,35,8,.,.,.,.
C=CS(=O)(=O)c1c2cc(OC)ccc2nc2ccc(OC)cc12,15,34,69*,0,4,20,.,.
CS(=O)(=O)c1ccc(-c2cnc3c(NC=O)cc(-c4ccsc4)cn23)cc1,4,.,.,-6,.,.,.,.
COc1ccccc1N(CC(=O)N/N=C/c1c(O)ccc2ccccc12)S(C)(=O)=O,8,-40,-9,-5,-28,.,.,.
Cc1ccc(-n2c(N)c(C(=O)Nc3c(C)n(C)n(-c4ccccc4)c3=O)c3nc4ccccc4nc32)cc1,-2,4,-1,-1,.,.,.,.
Cc1ccc(C2(c3ccc(C)cc3)CC2C(=O)Nc2ccc([N+](=O)[O-])cc2O)cc1 (configuration not stated),-36,-2,93*,32,.,19,.,.
Cc1[nH]n(-c2ccccc2)c(=S)c1C=Nc1cccc([N+](=O)[O-])c1,-39,2,110*,-4,.,48,.,.
NC1=CC(=O)C(=O)c2ccccc21,-25,49*,71*,-2,49,33,.,.
CCn1c2ccccc2c2nc3cc(S(=O)(=O)N4CCOCC4)ccc3nc21,8,-61,100*,8,-47*,61*,-9,3
COc1ccc(Cl)cc1NC(=O)CN(C)C(C)C(=O)NCC1CCCCC1 (configuration not stated),0,-4,14,-2,.,.,.,.
